Tests used:
[1] = system: Human immunodeficiency virus 1; assay: Antiviral activity against multi drug-resistant HIV1 K variant in human PHA-PBMC cells; type: functional, organism-based; details: Human immunodeficiency virus 1, PBMC
Outline: (§1)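 PHA-activated peripheral blood mononuclear cells (1 × 10⁶/mL) infected with 50 TCID₅₀ of each isolate and cultured with or without drug in 10-fold serial dilutions. On day 7, p24 Gag protein in the supernatant was measured by automated chemiluminescent enzyme immunoassay. IC₅₀ was the concentration suppressing p24 production by 50% relative to drug-free control cultures. Assays were run in triplicate.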

[2] = system: Human immunodeficiency virus 1; assay: Antiviral activity against multi drug-resistant HIV1 C variant in human PHA-PBMC cells; type: functional, organism-based; details: Human immunodeficiency virus 1, PBMC; outline: as §1
[3] = system: Human immunodeficiency virus 1; assay: Antiviral activity against multi drug-resistant HIV1 TM variant in human PHA-PBMC cells; type: functional, organism-based; details: Human immunodeficiency virus 1, PBMC; outline: as §1
[4] = system: Human immunodeficiency virus 1; assay: Antiviral activity against multi drug-resistant HIV1 ET variant in human PHA-PBMC cells; type: functional, organism-based; details: Human immunodeficiency virus 1, PBMC; outline: as §1
[5] = system: Human immunodeficiency virus 1; assay: Antiviral activity against multi drug-resistant HIV1 G variant in human PHA-PBMC cells; type: functional, organism-based; details: Human immunodeficiency virus 1, PBMC; outline: as §1
[6] = system: Human immunodeficiency virus 1; assay: Antiviral activity against HIV1 LAI isolate in human MT2 cells; type: functional, organism-based; details: Human immunodeficiency virus 1, MT2
Outline: (§2)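 MT-2 cells (2 × 10⁴/mL) were infected with 100 TCID₅₀ of virus and incubated with various drug concentrations at 37 °C for 7 days. MTT was then added for 2 h at 37 °C, formazan was dissolved in acidified 2-propanol with 4% Triton X-100, and optical density was read. Assays were run in duplicate or triplicate.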

[7] = system: Human immunodeficiency virus 2; assay: Antiviral activity against HIV2 EHO isolate in human MT2 cells; type: functional, organism-based; details: Human immunodeficiency virus 2, MT2; outline: as §2
[8] = system: Human immunodeficiency virus 1; assay: Antiviral activity against HIV1 BA-L isolate in human PHA-PBMC cells; type: functional, organism-based; details: Human immunodeficiency virus 1, PBMC
Outline: as §1, with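 “PBMC” for “peripheral blood mononuclear cells”, “were exposed to” for “infected with”, “7, supernatant” for “7,”, “Gag” for “Gag protein in the supernatant”, “by” for “by automated”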

[9] = system: Human immunodeficiency virus 1; assay: Antiviral activity against multi drug-resistant HIV1 ES variant in human PHA-PBMC cells; type: functional, organism-based; details: Human immunodeficiency virus 1, PBMC; outline: as §1
[10] = system: Human immunodeficiency virus 1; assay: Antiviral activity against multi drug-resistant HIV1 EV variant in human PHA-PBMC cells; type: functional, organism-based; details: Human immunodeficiency virus 1, PBMC; outline: as §1
[11] = system: Human immunodeficiency virus 1; assay: Antiviral activity against HIV1 LAI isolate in human PHA-PBMC cells; type: functional, organism-based; details: Human immunodeficiency virus 1, PBMC
Outline: as §1, with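 “PBMC” for “peripheral blood mononuclear cells”, “were exposed to” for “infected with”, “7, supernatant” for “7,”, “Gag” for “Gag protein in the supernatant”, “by” for “by automated”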

[12] = system: Human immunodeficiency virus 1; assay: Antiviral activity against multi drug-resistant HIV1 B variant in human PHA-PBMC cells; type: functional, organism-based; details: Human immunodeficiency virus 1, PBMC; outline: as §1
[13] = molecular target: Human immunodeficiency virus type 1 protease (Human immunodeficiency virus 1, UniProt Q72874); assay: Inhibition of HIV1 protease
[14] = system: MT2; assay: Cytotoxicity against human MT2 cells; type: functional
[15] = system: PBMC; assay: Cytotoxicity against human PHA-PBMC cells; type: functional

CC(C)(C)NC(=O)[C@@H]1C[C@@H]2CCCC[C@@H]2CN1C[C@@H](O)[C@H](Cc1ccccc1)NC(=O)[C@H](CC(N)=O)NC(=O)c1ccc2ccccc2n1 showed an IC50 [1] of 20 nM, an IC50 [2] of 100 nM and an IC50 [3] of 250 nM. It also gave an IC50 [4] of 17 nM, an IC50 [5] of 59 nM and an IC50 [6] of 24 nM. For the same compound, the IC50 [7] was 1.9 nM, the IC50 [8] was 18 nM and the IC50 [9] was > 1000 nM. The IC50 [10] was > 1000 nM and the IC50 [11] was 14 nM.

For CC(C)CN(C[C@@H](O)[C@H](Cc1ccccc1)NC(=O)O[C@H]1CCOC1)S(=O)(=O)c1ccc(N)cc1, the IC50 [1] was 68 nM, the IC50 [2] was 300 nM and the IC50 [3] was 220 nM. It also gave an IC50 [4] of 23 nM, an IC50 [12] of 290 nM and an IC50 [5] of 310 nM. It also gave an IC50 [6] of 24 nM, an IC50 [7] of 440 nM and an IC50 [8] of 29 nM. The IC50 [9] was > 1000 nM, the IC50 [10] was > 1000 nM and the IC50 [11] was 34 nM.

CC(C)CN(C[C@@H](O)[C@H](Cc1ccccc1)NC(=O)O[C@H]1CO[C@H]2OCC[C@H]21)S(=O)(=O)c1ccc(N)cc1 gave an IC50 [1] of 3 nM, an IC50 [2] of 3.5 nM and an IC50 [3] of 3.5 nM. For the same compound, the IC50 [12] was 10.2 nM and the IC50 [5] was 3.7 nM.

For CC(C)CN(CC(O)C(Cc1ccccc1)NC(=O)O[C@@H]1C[C@@H]2CCO[C@@H]2C1)S(=O)(=O)c1ccc(N)cc1 (some centres not stated), the IC50 [6] was 8 nM and the Ki [13] was 0.14 nM.

In the case of CC(C)CN(CC(O)C(Cc1ccccc1)NC(=O)O[C@H]1C[C@H]2CCC[C@H]2C1)S(=O)(=O)c1ccc(CO)cc1 (some centres not stated), the IC50 [6] is reported as > 1000 nM and the Ki [13] is reported as 5.3 nM.

For CC(C)CN(CC(O)C(Cc1ccccc1)NC(=O)O[C@@H]1C[C@@H]2CCO[C@@H]2C1)S(=O)(=O)c1ccc(CO)cc1 (some centres not stated), the IC50 [1] was 3 nM, the IC50 [2] was 5 nM and the IC50 [3] was 4 nM. The CC50 [14] was > 100000 nM, the IC50 [4] was 3 nM and the IC50 [12] was 15 nM. The IC50 [5] was 20 nM, the IC50 [6] was 1.8 nM and the IC50 [7] was 21 nM. It also gave an IC50 [8] of 2 nM, an IC50 [9] of 31 nM and an IC50 [10] of 52 nM. For the same compound, the CC50 [15] was > 100000 nM and the IC50 [11] was 1.8 nM.

CC(C)(C)NC(=O)[C@@H]1CN(Cc2cccnc2)CCN1C[C@@H](O)C[C@@H](Cc1ccccc1)C(=O)N[C@H]1c2ccccc2C[C@H]1O was tested, and the IC50 [1] was 260 nM, the IC50 [2] was 500 nM and the IC50 [3] was > 1000 nM. The IC50 [4] was 30 nM, the IC50 [12] was > 1000 nM and the IC50 [5] was 500 nM. For the same compound, the IC50 [6] was 26 nM, the IC50 [7] was 13 nM and the IC50 [8] was 24 nM. For the same compound, the IC50 [9] was > 1000 nM, the IC50 [10] was > 1000 nM and the IC50 [11] was 32 nM.

With Cc1c(O)cccc1C(=O)N[C@@H](CSc1ccccc1)[C@H](O)CN1C[C@H]2CCCC[C@H]2C[C@H]1C(=O)NC(C)(C)C the IC50 [1] was > 1000 nM, the IC50 [2] was 310 nM and the IC50 [3] was > 1000 nM. For the same compound, the IC50 [4] was 32 nM, the IC50 [12] was > 1000 nM and the IC50 [5] was 170 nM. It also gave an IC50 [6] of 10 nM, an IC50 [7] of 20 nM and an IC50 [8] of 7 nM. For the same compound, the IC50 [9] was > 1000 nM, the IC50 [10] was > 1000 nM and the IC50 [11] was 14 nM.

With CC(C)c1nc(CN(C)C(=O)N[C@H](C(=O)N[C@@H](Cc2ccccc2)C[C@H](O)[C@H](Cc2ccccc2)NC(=O)OCc2cncs2)C(C)C)cs1 [RITONAVIR] the IC50 [1] was 57 nM, the IC50 [2] was > 1000 nM and the IC50 [3] was > 1000 nM. The IC50 [4] was 15 nM, the IC50 [12] was > 1000 nM and the IC50 [5] was > 1000 nM. For the same compound, the IC50 [6] was 34 nM, the IC50 [7] was 290 nM and the IC50 [8] was 36 nM. For the same compound, the IC50 [9] was > 1000 nM, the IC50 [10] was > 1000 nM and the IC50 [11] was 43 nM.
